Laboratory results taken from ChEMBL document CHEMBL1149489, “Synthesis and biological evaluation of benzamides and benzamidines as selective inhibitors of VEGFR tyrosine kinases” (Bioorg Med Chem Lett, 2006).
Calls of active or inactive are those of the source. The calls are words filed in the database; no cut-off is given here.

These compounds were tested against Epidermal growth factor receptor (Homo sapiens) (UniProt P00533) (assay: Inhibition of EGFR at 10 uM).
Chain of Epidermal growth factor receptor (Homo sapiens) (P00533 whole entry): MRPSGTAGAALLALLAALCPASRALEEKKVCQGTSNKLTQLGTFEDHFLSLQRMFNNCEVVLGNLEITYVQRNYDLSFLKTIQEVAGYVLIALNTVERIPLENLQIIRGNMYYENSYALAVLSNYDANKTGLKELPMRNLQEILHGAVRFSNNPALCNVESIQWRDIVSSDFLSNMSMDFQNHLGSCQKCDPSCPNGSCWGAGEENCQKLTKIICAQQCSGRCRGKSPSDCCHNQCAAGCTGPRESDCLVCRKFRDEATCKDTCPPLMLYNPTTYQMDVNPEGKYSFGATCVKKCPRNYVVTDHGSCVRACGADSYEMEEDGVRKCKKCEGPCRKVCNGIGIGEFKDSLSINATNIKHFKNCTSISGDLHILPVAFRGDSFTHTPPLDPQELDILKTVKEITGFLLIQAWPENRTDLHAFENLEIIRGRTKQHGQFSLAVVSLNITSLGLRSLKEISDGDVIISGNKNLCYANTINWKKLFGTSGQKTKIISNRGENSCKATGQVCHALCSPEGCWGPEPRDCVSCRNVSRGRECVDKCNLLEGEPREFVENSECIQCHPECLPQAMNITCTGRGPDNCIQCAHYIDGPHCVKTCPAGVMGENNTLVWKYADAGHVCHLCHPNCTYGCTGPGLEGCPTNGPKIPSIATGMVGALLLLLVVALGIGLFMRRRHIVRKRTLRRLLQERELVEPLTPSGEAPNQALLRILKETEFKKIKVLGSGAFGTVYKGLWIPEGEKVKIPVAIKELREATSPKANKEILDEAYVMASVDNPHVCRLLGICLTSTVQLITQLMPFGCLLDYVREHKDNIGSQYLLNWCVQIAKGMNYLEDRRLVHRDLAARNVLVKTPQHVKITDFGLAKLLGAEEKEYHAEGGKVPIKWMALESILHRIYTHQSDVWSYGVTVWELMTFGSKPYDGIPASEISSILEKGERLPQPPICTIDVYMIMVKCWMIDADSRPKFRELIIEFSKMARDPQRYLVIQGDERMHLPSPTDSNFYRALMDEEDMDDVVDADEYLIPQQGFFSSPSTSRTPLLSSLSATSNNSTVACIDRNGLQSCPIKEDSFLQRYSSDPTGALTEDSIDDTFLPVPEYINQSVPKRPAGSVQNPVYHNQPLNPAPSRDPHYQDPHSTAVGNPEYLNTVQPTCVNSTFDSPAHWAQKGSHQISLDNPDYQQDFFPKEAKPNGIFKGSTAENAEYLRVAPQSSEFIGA
How it was run: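 ELISA autophosphorylation-type assay. Wells were coated overnight at 4 °C with 50 µg/ml poly(Glu:Tyr, 4:1) in PBS. The kinase reaction ran 20 min in 50 mM HEPES, 125 mM NaCl, 10 mM MgCl2, pH 7.4, with 100 µM ATP and compound at 10 µM. Phosphotyrosine was detected with HRP anti-phosphotyrosine antibody and TMB, acid-stopped, and read at A450.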
For `N=C(Nc1ccccc1Cl)c1ccccc1NCc1ccncc1`, the Activity was “inactive”.
In the case of `COc1cc(NCc2ccncc2)c(C(=N)Nc2ccccc2C(F)(F)F)cc1OC`, the Activity is reported as “inactive”.
With `N=C(Nc1ccccc1C(F)(F)F)c1ccccc1NCc1ccncc1` the Activity was “inactive”.
In the case of `COc1cc(NCc2ccncc2)c(C(=O)Nc2ncccn2)cc1OC`, the Activity is reported as “inactive”.
For `COc1cc(OCc2ccncc2)c(C(=N)Nc2ccccc2Cl)cc1OC`, the Activity was “inactive”.
`N=C(Nc1ccccc1Cl)c1ccccc1OCc1ccncc1` was tested, and the Activity was “inactive”.
For `N=C(Nc1ccc(Cl)cc1)c1ccccc1OCc1ccncc1`, the Activity was “inactive”.
`O=C(Nc1cnccn1)c1ccccc1NCc1ccncc1` was tested, and the Activity was “inactive”.
With `COc1cc(NCc2ccncc2)c(C(=O)Nc2ccccn2)cc1OC` the Activity was “inactive”.
For `O=C(Nc1ccccc1Cl)c1ccccc1OCc1ccncc1`, the Activity was “inactive”.
In the case of `COc1cc(OCc2ccncc2)c(C(=O)Nc2ccccc2C(F)(F)F)cc1OC`, the Activity is reported as “inactive”.
For `COc1cc(OCc2ccncc2)c(C(=O)Nc2ncccn2)cc1OC`, the Activity was “inactive”.
`O=C(Nc1ccccc1C(F)(F)F)c1ccccc1OCc1ccncc1` was tested, and the Activity was “inactive”.
`COc1cc(NCc2ccncc2)c(C(=N)Nc2ccc(Cl)cc2)cc1OC` was tested, and the Activity was “inactive”.
For `COc1cc(OCc2ccncc2)c(C(=O)Nc2cnccn2)cc1OC`, the Activity was “inactive”.
`COc1cc(OCc2ccncc2)c(C(=O)Nc2ccc(Cl)cc2)cc1OC` was tested, and the Activity was “inactive”.
In the case of `COc1cc(NCc2ccncc2)c(C(=O)Nc2cnccn2)cc1OC`, the Activity is reported as “inactive”.
`O=C(Nc1ncccn1)c1ccccc1NCc1ccncc1` was tested, and the Activity was “inactive”.
In the case of `O=C(Nc1ccccn1)c1ccccc1NCc1ccncc1`, the Activity is reported as “inactive”.
With `N=C(Nc1ccccc1C(F)(F)F)c1ccccc1OCc1ccncc1` the Activity was “inactive”.
In the case of `COc1cc(OCc2ccncc2)c(C(=O)Nc2ccccc2Cl)cc1OC`, the Activity is reported as “inactive”.
In the case of `COc1cc(OCc2ccncc2)c(C(=N)Nc2ccc(Cl)cc2)cc1OC`, the Activity is reported as “inactive”.
For `COc1cc(NCc2ccncc2)c(C(=N)Nc2ccccc2Cl)cc1OC`, the Activity was “inactive”.
In the case of `COc1cc(OCc2ccncc2)c(C(=N)Nc2ccccc2C(F)(F)F)cc1OC`, the Activity is reported as “inactive”.
With `COc1cc(OCc2ccncc2)c(C(=O)Nc2ccccn2)cc1OC` the Activity was “inactive”.
`N=C(Nc1ccc(Cl)cc1)c1ccccc1NCc1ccncc1` was tested, and the Activity was “inactive”.
